Measured values of several laboratories.
Each line is one published result; the experiments were not run side by side.

SMILES	host	matrix	route	dose	notes	Cmax
Cc1ccc2cncc(N3CCc4c(cc(Cn5ccnc5)cc4-c4cn(C)nc4C(F)(F)F)C3=O)c2c1	male CD-1 mouse	plasma	oral	10 mg/kg		2680 ng/mL
CCOc1ccc(Cc2cc([C@@H]3O[C@H](CO)[C@@H](O)[C@H](O)[C@H]3O)ccc2Cl)cc1	male C57BL/6 mouse	plasma	oral	1 mg/kg		207 ng/mL
CCc1cc(C(=O)NC)c2nccc(N3CCc4c(cc(Cn5ccnc5)cc4-c4cn(C)nc4C(F)(F)F)C3=O)c2c1	male CD-1 mouse	plasma	oral	150 mg/kg		131000 ng/mL
OC[C@H]1O[C@@H](c2ccc(Cl)c(Cc3ccc(O[C@H]4CCOC4)cc3)c2)[C@H](O)[C@@H](O)[C@@H]1O	CD-1 mouse	plasma	intravenous	5 mg/kg		4920 ng/mL
FC(F)(F)Oc1ccc(Nc2cc(-c3cn[nH]c3)ncn2)cc1	male BALB/c mouse	plasma	oral	20 mg/kg		3400 ng/mL
CS(=O)(=O)CCNCc1ccc(-c2ccc3ncnc(Nc4ccc(OCc5cccc(F)c5)c(Cl)c4)c3c2)o1	nude mouse	plasma	oral	100 mg/kg	single dose	15200 ng/mL
NC[C@@H]1O[C@H](O[C@H]2[C@@H](O)[C@H](O[C@@H]3[C@@H](O)[C@H](N)C[C@H](N)[C@H]3O[C@H]3O[C@H](CO)[C@@H](O)[C@H](O)[C@H]3N)O[C@@H]2CO)[C@H](N)[C@@H](O)[C@@H]1O	male BALB/c mouse	plasma	oral	500 mg/kg		690 ng/mL
CNC(=O)[C@H](Cc1c[nH]cn1)NC(=O)CN(CCCc1ccccc1)CC(=O)OC	male C57BL/6 mouse	plasma	intraperitoneal	30 mg/kg		3800 ng/mL
COc1cc2c(Nc3ccc(Cl)c(Cl)c3F)ncnc2cc1OC[C@@H]1C[C@@H]2CN(C)C[C@@H]2C1	FVB mouse	brain	oral	70 mg/kg	single dose	7570 ng/g
COC(=O)CN(CCCc1ccccc1)CC(=O)N[C@@H](Cc1c[nH]cn1)c1nc(C)no1	male C57BL/6 mouse	plasma	intraperitoneal	30 mg/kg		1000 ng/mL
CCc1ccc(Cc2cc([C@@H]3O[C@H](CO)[C@@H](O)[C@H](O)[C@H]3O)cc3c2CCC3)cc1	male C57BL/6 mouse	plasma	oral	3 mg/kg		1830 ng/mL
COc1ccc(C(O)COc2ccc(-c3csc(-c4ccc(OCC(O)c5ccc(OC)c(OC)c5)cc4)n3)cc2)cc1OC (centres unmarked)	C57BL/6 mouse	plasma	oral	10 mg/kg		1760 ng/mL
NC1(C(=O)N[C@@H](CCO)c2ccc(Cl)cc2)CCN(c2ncnc3[nH]ccc23)CC1	male Swiss mouse	plasma	intraperitoneal	25 mg/kg	single dose	~8 µM
CN1CCC[C@H](CN2c3ccccc3Sc3ccccc32)C1.Cl	mouse	plasma	intraperitoneal	32 mg/kg	single dose	1560 ng/mL
O=S(=O)(c1ccc(-c2ccc3nccc(Nc4ccncn4)c3c2)cc1)N1CCOCC1	female BALB/c mouse	plasma	intraperitoneal	10 mg/kg		4460 ng/mL
CNC(=O)c1cc(Oc2ccc(NC(=O)Nc3ccc(Cl)c(C(F)(F)F)c3)c(F)c2)cc[n+]1[O-]	mouse	plasma	oral	10 mg/kg	single dose	360 ng/mL
O=C(NO)c1ccc(CN(c2cnccn2)c2cnccn2)cc1	male C57BL/6 mouse	plasma	oral	200 mg/kg	multiple doses, once daily, tumour-bearing	300 ng/mL
O=C(CCCCCC(=O)NN=Cc1ccc(-c2ccccc2)cc1)NO	C57BL/6 mouse	brain	intraperitoneal	25 mg/kg	single dose	0.06 µM
CC(=O)O[C@H]1C(=O)[C@@]2(C)[C@H]([C@H](OC(=O)c3ccccc3)[C@]3(O)C[C@H](OC(=O)[C@H](O)[C@@H](NC(=O)c4ccccc4)c4ccccc4)C(C)=C1C3(C)C)[C@]1(OC(C)=O)CO[C@@H]1C[C@@H]2O	SCID mouse	tumour	intraperitoneal	10 mg/kg	single dose, tumour-bearing	3700 ng/g
CC[C@H](C)[C@@H]1NC(=O)[C@@](C)(NC(=O)[C@H](CCCNC(=N)N)NC(=O)[C@H](CC(C)C)NC(=O)[C@@H](NC(=O)[C@H](CCC(N)=O)NC(=O)[C@H](CC(C)C)NC(C)=O)[C@@H](C)O)CCCC=CCCC[C@@](C)(C(=O)N[C@@H](CC(C)C)C(=O)N[C@@H](Cc2ccc3ccccc3c2)C(N)=O)NC(=O)[C@H](CCCNC(=N)N)NC(=O)[C@H](CCC(N)=O)NC1=O	male BALB/c mouse	plasma	intravenous	10 mg/kg		86 µM
COc1nc(-c2cc(C)c(N[C@@H](C)c3cc(F)cc(F)c3)nn2)ccc1-n1cnc(C)c1	male CD-1 mouse	plasma	oral	5 mg/kg	single dose	1180 ng/mL
C[C@H](NC(=O)C(C)(C)Oc1ccc(C(F)(F)F)cn1)[C@@H](Cc1ccc(Cl)cc1)c1cccc(C#N)c1	mouse	plasma	oral	6 µmol/kg	single dose	0.7 µM
CSc1cc(Oc2ccnc3[nH]c(=O)cnc23)ccc1NC(=O)Nc1cc(C(C)(C)C)nn1-c1ccccc1	BALB/c mouse	plasma	intravenous	2 mg/kg		29.8 µM
NC(=O)c1cc(Oc2ccc(NC(=O)Nc3ccc(Cl)c(C(F)(F)F)c3)c(F)c2)cc[n+]1[O-]	mouse	plasma	oral	10 mg/kg	single dose	22.9 ng/mL

SMILES	host	matrix	route	dose	notes	Cmax
COc1nc(-c2cc(C)c(N[C@@H](C)c3ccc(F)cc3)nn2)ccc1-n1cnc(C)c1	male CD-1 mouse	plasma	oral	5 mg/kg	single dose	1530 ng/mL
Cc1ccc(NC(=O)c2ccc(CN3CCN(C)CC3)cc2)cc1Nc1nccc(-c2cncc(-c3oncc3C)c2)n1	male C57BL/6 mouse	brain	oral	100 mg/kg/day		98.1 ng/mL
Cc1c(C(=O)NN2CCCCC2)nc(-c2ccc(Cl)cc2Cl)n1-c1ccc(OS(=O)(=O)CCC(F)(F)F)cc1	mouse	plasma	oral	20 µmol/kg	single dose	1.2 µM
C=CC(=O)N1CC2CC(n3nc(-c4ccc(C(=O)Nc5ccccn5)cc4)c4c(N)ncnc43)CC2C1 (centres unmarked)	SCID mouse	plasma	oral	5 mg/kg		429 ng/mL
CN1C(=O)c2ccccc2[S@+]([O-])c2ccc(C(=O)NCCc3cccs3)cc21	male C57BL/6 mouse	plasma	intraperitoneal	30 mg/kg	single dose	8280 ng/mL
CC(C)(O)c1cn(-c2ccc(-c3cc(F)c(CO)c(S(C)(=O)=O)c3)cc2F)c(C(C)(C)c2c(Cl)cccc2Cl)n1	male C57BL/6 mouse	serum	oral	10 mg/kg		0.71 µM
CCn1ncc2c(Nc3ccc(OC(F)(F)F)cc3)ncnc21	male BALB/c mouse	plasma	oral	20 mg/kg		263 ng/mL
COc1ccc2nc(-c3ccccn3)c(N(C)c3ccc(F)cc3)n2c1	male CD-1 mouse	plasma	oral	50 mg/kg	fasted	1440 ng/mL
CC(C)(O)c1cn(-c2ccc(-c3cc(F)c(CO)c(S(C)(=O)=O)c3)cc2)c(C(C)(C)c2cccc(F)c2Cl)n1	male C57BL/6 mouse	serum	oral	10 mg/kg		1.9 µM
CC=Cc1ccc(O)c(OC)c1	mouse	brain	intranasal	100 mg/kg		4340 ng/g
CC(C)(C)c1ccc(O)c(CN(Cc2cc(C(C)(C)C)ccc2O)C2CCC(NC(N)=O)CC2)c1 (centres unmarked)	male C57BL/6 mouse	brain	intraperitoneal	25 mg/kg	single dose	1610 ng/g
Cn1cnc2c(F)c(Nc3ccc(Br)cc3Cl)c(C(=O)NOCCO)cc21	nude mouse	liver	oral	5 mg/kg	single dose, tumour-bearing	1340 ng/g
CNCCN(C)c1cc(C#N)cc(CCc2cc(C)cc(N)n2)c1	male BALB/c mouse	plasma	oral	10 mg/kg		50.8 ng/mL
CNC(=O)c1cc(OC)cc2c(N3CCc4c(cc(Cn5ccnc5)cc4-c4cn(C)nc4C(F)(F)F)C3=O)ccnc12	male CD-1 mouse	plasma	oral	50 mg/kg		46100 ng/mL
COc1nc(-c2cc(C)c(N[C@@H](C)c3c(F)cc(F)cc3F)nn2)ccc1-n1cnc(C)c1	male CD-1 mouse	plasma	intravenous	1 mg/kg	single dose	858 ng/mL
CC(C)(C)c1cc(NC(=O)Nc2ccc(Oc3ccnc4[nH]c(=O)cnc34)cc2F)n(-c2ccccc2)n1	BALB/c mouse	plasma	intravenous	2 mg/kg		38.1 µM
COc1ccc2c3c1O[C@H]1C[C@@H](OC(=O)c4ccccc4)C=C[C@@]31CCN(C)C2	mouse	brain	intravenous	3 mg/kg		4810 ng/g
Cc1cc(Nc2ccc(S(F)(F)(F)(F)F)cc2)n2ncnc2n1	male Swiss mouse	plasma	oral	100 mg/kg	single dose	59 µM
CCc1cc(OC)c2nccc(N3CCc4c(cc(Cn5ccnc5)cc4-c4cn(C)nc4C(F)(F)F)C3=O)c2c1	male CD-1 mouse	plasma	oral	150 mg/kg		35200 ng/mL
COc1ccc([C@@]23Oc4cc(OC)cc(OC)c4[C@]2(O)[C@H](O)[C@H](C(=O)N(C)C)[C@H]3c2ccccc2)cc1	mouse	plasma	intraperitoneal	5 mg/kg		~4 µM
Cc1nc(-c2cnc(NC(C)C)n(C)c2=O)ccc1Oc1ccnc(-c2cnn(C)c2)c1	female mouse	plasma	oral	30 mg/kg	single dose	9350 ng/mL
COc1ccc2nccc(N3CCc4c(cc(Cn5ccnc5)cc4-c4cn(C)nc4C(F)(F)F)C3=O)c2c1	male CD-1 mouse	plasma	oral	50 mg/kg		8940 ng/mL
Cc1nc2ccc(F)cc2n1-c1nc(N)c(F)c(Nc2ccc(C(F)(F)F)cc2)n1	nude mouse	plasma	oral	10 mg/kg		1160 ng/mL
